These results are taken from the RNAGym collection of RNA variant scans (doi:10.1038/nmeth.2970).

B1: NELF-E aptamer (parent)
chain: CCCAACGACUGCCGAGCGAGAUUACGCUUGAGCGCCCCACUGAGGAUGCCCACGGGCGAUUGGGGCACGG

Variants of B1 are the subject of the series. Briefly: HiTS-RAP. Conditions: with NELF-E (Drosophila). An outline of the steps: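 Aptamer DNA templates carrying a T7 promoter and ter site were sequenced on an Illumina GAIIx flowcell, then transcribed in situ by T7 RNA polymerase and halted by GST-Tus (30 minutes, 37°C). Clusters were imaged after 30-minute room-temperature equilibration with NELF-E-mOrange at 0.064 to 1000 nM in HEPES binding buffer, and only the first binding curve was used. Intensities were normalised to sequencing intensity and averaged per sequence. Kd came from weighted Hill fits, keeping fits with variance below 1,000,000.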
As a reminder, the Kd is the equilibrium constant for the complex coming apart. Turning to CCCAACGACUGCCGAGCGAGAGUACGCUUGAGCGCCCCACUGAGGAUGCCCACGGGCGAUGGGGGCACGG [U22G U61G], the Kd amounted to 9.56 nM.

CCCAACGACUGCCGAGCGAGAGUACGCUUGAGCGCCCCACUGAGGAUGCCCACGGGCGAUAGGGGCACGG [U22G U61A]: the Kd was 29.9 nM.

Take CCCAACGACUGCCGAGCGAGAUGACGCUUGAGCACCCCACUGAGGAUGCCCACGGGCGAUUGGGGCACGG [U23G G34A]: the Kd came out at 7.56 nM.

Consider CCCAACGACUGCCGAGCGAGAUGACGCUUGAGCUCCCCACUGAGGAUGCCCACGGGCGAUUGGGGCACGG [U23G G34U], for which the Kd was 5.63 nM.

In the case of CCCAACGACUGCCGAGCGAGAUGACGCUUAAGCGCCCCACUGAGGAUGCCCACGGGCGAUUGGGGCACGG [U23G G30A], the Kd amounted to 4.6 nM. As for CCCAACGACUGCCGAGCGAGAUGACGCUUUAGCGCCCCACUGAGGAUGCCCACGGGCGAUUGGGGCACGG [U23G G30U], the figure is 7.41 nM. For the variant CCCAACGACUGCCGAGCGAGAUGACGCUUGAGCGCCCCACUGAGUAUGCCCACGGGCGAUUGGGGCACGG [U23G G45U], the Kd worked out at 6.11 nM. Regarding CCCAACGACUGCCGAGCGAGAUGACGCUUGAGCGCCCCACUGAGAAUGCCCACGGGCGAUUGGGGCACGG [U23G G45A], the Kd came to 19.3 nM. Next, CCCAACGACUGCCGAGCGAGAUGACGCUUGAGCGCCACACUGAGGAUGCCCACGGGCGAUUGGGGCACGG [U23G C37A]: 13.4 nM; CCCAACGACUGCCGAGCGAGAUGACGCUUGAGCGCCUCACUGAGGAUGCCCACGGGCGAUUGGGGCACGG [U23G C37U]: 13.8 nM. In the case of CCCAACGACUGCCGAGCGAGAUGACGCUUGAGCGCCGCACUGAGGAUGCCCACGGGCGAUUGGGGCACGG [U23G C37G], the Kd came out at 7.9 nM. Next, CCCAACGACUGCCGAGCGAGAUGAUGCUUGAGCGCCCCACUGAGGAUGCCCACGGGCGAUUGGGGCACGG [U23G C25U]: 5.73 nM. Next, CCCAACGACUGCCGAGCGAGAUGAGGCUUGAGCGCCCCACUGAGGAUGCCCACGGGCGAUUGGGGCACGG [U23G C25G]: 5.84 nM; CCCAACGACUGCCGAGCGAGAUGACGCUUGAGCGCCCCACUGGGGAUGCCCACGGGCGAUUGGGGCACGG [U23G A43G]: 25.1 nM. Take CCCAACGACUGCCGAGCGAGAUGACGCUUGAGCGCCCCACUGUGGAUGCCCACGGGCGAUUGGGGCACGG [U23G A43U]: the Kd was 85.7 nM. For CCCAACGACUGCCGAGCGAGAUGACGCUUGAGCGCCCCACUAAGGAUGCCCACGGGCGAUUGGGGCACGG [U23G G42A], the Kd turned out to be 60.7 nM. Consider CCCAACGACUGCCGAGCGAGAUGACGCUUGAGCGCCCCACUUAGGAUGCCCACGGGCGAUUGGGGCACGG [U23G G42U], for which the Kd was determined as 13.1 nM. As for CCCAACGACUGCCGAGCGAGAUGACGCUUGAGCGCCCAACUGAGGAUGCCCACGGGCGAUUGGGGCACGG [U23G C38A], the figure is 35.2 nM. As for CCCAACGACUGCCGAGCGAGAUGACGCUUGAGCGCCCUACUGAGGAUGCCCACGGGCGAUUGGGGCACGG [U23G C38U], the figure is 9.73 nM.

As to CCCAACGACUGCCGAGCGAGAUGACGCUUGAGCGUCCCACUGAGGAUGCCCACGGGCGAUUGGGGCACGG [U23G C35U], the Kd came to 11.5 nM. For the variant CCCAACGACUGCCGAGCGAGAUGACGCUUGAGCGGCCCACUGAGGAUGCCCACGGGCGAUUGGGGCACGG [U23G C35G], the Kd was found to be 7.07 nM.

Consider CCCAACGACUGCCGAGCGAGAUGACACUUGAGCGCCCCACUGAGGAUGCCCACGGGCGAUUGGGGCACGG [U23G G26A], for which the Kd is 6.05 nM. On to CCCAACGACUGCCGAGCGAGAUGACUCUUGAGCGCCCCACUGAGGAUGCCCACGGGCGAUUGGGGCACGG [U23G G26U], for which the Kd turned out to be 6.03 nM. Next, CCCAACGACUGCCGAGCGAGAUGACGCUUGAGCGCCCCACUGAGGAUGCCCGCGGGCGAUUGGGGCACGG [U23G A52G]: 4.37 nM; CCCAACGACUGCCGAGCGAGAUGACGCUUGAGCGCCCCACUGAGGAUGCCCUCGGGCGAUUGGGGCACGG [U23G A52U]: 17.6 nM; CCCAACGACUGCCGAGCGAGAUGACGCUUGAGCGCCCCACUGAGGAUGCCCACGGGCGAUUGGGGCACGG [U23G]: 4.99 nM. For the variant CCCAACGACUGCCGAGCGAGAUAACGCUUGAGCGCCCCACUGAGGAUGCCCACGGGCGAUUGGGGCACGG [U23A], the Kd was found to be 5.15 nM. On to CCCAACGACUGCCGAGCGAGAUCACGCUUGAGCGCCCCACUGAGGAUGCCCACGGGCGAUUGGGGCACGG [U23C], for which the Kd was found to be 4.16 nM. CCCAACGACUGCCGAGCGAGAUGACGCUUGAGCGCCCCACUGAGGAUUCCCACGGGCGAUUGGGGCACGG [U23G G48U]: the Kd turned out to be 7.64 nM. With CCCAACGACUGCCGAGCGAGAUGACGCUUGAGCGCCCCACUGAGGAUACCCACGGGCGAUUGGGGCACGG [U23G G48A], the Kd was found to be 11 nM. Consider CCCAACGACUGCCGAGCGAGAUGACGCUUGAGCGCCCCACUGAGGAUGUCCACGGGCGAUUGGGGCACGG [U23G C49U], for which the Kd came out at 15.6 nM. As to CCCAACGACUGCCGAGCGAGAUGACGCUUGAGCGCCCCACUGAGGAUGGCCACGGGCGAUUGGGGCACGG [U23G C49G], the Kd was 7.29 nM. Turning to CCCAACGACUGCCGAGCGAGAUGACGCUUGAGCGCCCCAGUGAGGAUGCCCACGGGCGAUUGGGGCACGG [U23G C40G], the Kd is 5.5 nM.

Regarding CCCAACGACUGCCGAGCGAGAUGACGCUUGAGCGCCCCAUUGAGGAUGCCCACGGGCGAUUGGGGCACGG [U23G C40U], the Kd was determined as 135 nM.

With CCCAACGACUGCCGAGCGAGAUAGCGCUUGAGCGCCCCACUGAGGAUGCCCACGGGCGAUUGGGGCACGG [U23A A24G], the Kd is 6.07 nM. Consider CCCAACGACUGCCGAGCGAGAUGACGCUUGAGCGCCCCACUGAGGAUGCCCACAGGCGAUUGGGGCACGG [U23G G54A], for which the Kd turned out to be 14.4 nM. Next, CCCAACGACUGCCGAGCGAGAGUACGCUUGAGCGCCCCACUGAGGAUGCCCACGGGCGAGUGGGGCACGG [U22G U60G]: 7.18 nM.

For CCCAACGACUGCCGAGCGAGAGUACGCUUGAGCGCCCCACUGAGGAUGCCCACGGGCGACUGGGGCACGG [U22G U60C], the Kd turned out to be 10.8 nM.

Turning to CCCAACGACUGCCGAGCGAGAGUACGCUUGAGCGCCCCACUGAGGAUGCCCACGGGCGAAUGGGGCACGG [U22G U60A], the Kd is 9.43 nM.
